The record followed here is ChEMBL document CHEMBL2331500, “Bioactive flavaglines and other constituents isolated from Aglaia perviridis” (J Nat Prod, 2013).

In series [1] the target is Transcription factor p65 (Homo sapiens) (UniProt Q04206). Nature of the series: Inhibition of NF-kappaB p65 (unknown origin) by ELISA. Background: ELISA stands for enzyme-linked immunosorbent assay.
Series [2] is described as follows: Cytotoxicity against human CCD-112CoN cells. The format is cell-based. The following applies: read-out: ED50 (the source's name).
For the next series, the system named is HT-29. In words: Cytotoxicity against human HT-29 cells. The format is functional. The note with it: read-out: ED50 (the source's name). The method, boiled down:
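HT-29 human colon cancer cells, run by a previously described protocol on all isolates. Growth inhibition was reported as ED50, and a positive control compound was run alongside.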

Transcription factor p65 (Homo sapiens), sequence (Q04206 whole entry): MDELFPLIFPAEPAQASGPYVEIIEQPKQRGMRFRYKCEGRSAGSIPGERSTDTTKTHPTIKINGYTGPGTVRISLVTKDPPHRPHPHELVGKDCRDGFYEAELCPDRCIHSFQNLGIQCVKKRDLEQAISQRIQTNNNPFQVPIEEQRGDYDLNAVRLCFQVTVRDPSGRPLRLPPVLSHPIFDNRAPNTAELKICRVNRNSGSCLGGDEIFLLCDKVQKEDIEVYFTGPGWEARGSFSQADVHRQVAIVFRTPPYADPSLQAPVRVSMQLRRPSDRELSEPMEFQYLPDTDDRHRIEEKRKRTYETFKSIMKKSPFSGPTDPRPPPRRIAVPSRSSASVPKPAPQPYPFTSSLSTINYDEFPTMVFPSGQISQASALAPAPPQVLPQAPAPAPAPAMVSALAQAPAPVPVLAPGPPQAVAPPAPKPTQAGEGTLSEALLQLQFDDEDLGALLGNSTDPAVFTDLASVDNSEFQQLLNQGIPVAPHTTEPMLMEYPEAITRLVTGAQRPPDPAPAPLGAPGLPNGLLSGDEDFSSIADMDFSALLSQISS

Regarding `COC(=O)[C@H]1[C@@H](O)[C@@]2(O)c3c(OC)cc(OC)cc3O[C@@]2(c2ccc3c(c2)OCO3)[C@@H]1c1ccccc1`, the ED50 in series [1] came out at 3.54 µM. Further, the CC50 in series [2] is above 50 µM. Also, the EC50 in the series with HT-29 (Homo sapiens, HT-29) was found to be 0.002 µM.

In the case of `COC(=O)[C@H]1[C@@H](OC=O)[C@@]2(O)c3c(OC)cc(OC)cc3O[C@@]2(c2ccc3c(c2)OCO3)[C@@H]1c1ccccc1`, in series [2], the CC50 is above 50 µM. The EC50 in the series on HT-29 (Homo sapiens, HT-29) came out at 0.056 µM.

`COC(=O)[C@H]1[C@@H](O)[C@@]2(OC)c3c(OC)cc(OC)cc3O[C@@]2(c2ccc(OC)cc2)[C@@H]1c1ccccc1` gave an ED50 in series [1] above 20 µM. Also, the CC50 in series [2] was above 50 µM. In addition, the EC50 in the series with HT-29 (Homo sapiens, HT-29) is 4.9 µM.

For the molecule `CC(C)[C@H]1CC[C@]2(C)C(=O)CCC(C=O)=C[C@H]12`, in series [1], the ED50 amounted to 0.005 µM. In addition, the EC50 in the series on HT-29 (Homo sapiens, HT-29) is above 20 µM.

In series [1], `CC1=CC(=O)CC(C)(C)[C@H]1CC[C@H](O)CO` yielded an ED50 above 20 µM. In addition, the EC50 in the series with HT-29 (Homo sapiens, HT-29) was above 10 µM.

In turn, `C=C(CC[C@@H](CO)[C@H]1CC[C@@]2(C)[C@@H]3CC[C@H]4C(C)(C)[C@@H](O)CC[C@@]45C[C@@]35CC[C@]12C)C(C)C` showed an ED50 in series [1] above 20 µM. The EC50 in the series with HT-29 (Homo sapiens, HT-29) was above 10 µM.

Molecule `COc1ccc(-c2oc3cc(OC)cc(OC)c3c(=O)c2O)cc1` returned an ED50 in series [1] above 20 µM. Further, the EC50 with HT-29 (Homo sapiens, HT-29) was above 10 µM.

As for `COc1ccc([C@@]23Oc4cc(OC)cc(OC)c4[C@]2(OC)[C@H](O)C[C@H]3c2ccccc2)cc1`, in series [1], the ED50 is above 20 µM. Besides, in the series on HT-29 (Homo sapiens, HT-29), the EC50 is above 10 µM.

In series [1], `COc1cc(OC)c2c(c1)O[C@@]1(c3ccc4c(c3)OCO4)[C@H](c3ccccc3)C[C@@H](O)[C@@]21OC` displayed an ED50 above 20 µM. The CC50 in series [2] is above 50 µM. For the same molecule, the EC50 in the series on HT-29 (Homo sapiens, HT-29) worked out at 0.96 µM.

With `COC(=O)[C@H]1[C@@H](O)[C@@]2(OC)c3c(OC)cc(OC)cc3O[C@@]2(c2ccc3c(c2)OCO3)[C@@H]1c1ccccc1`, the ED50 in series [1] is above 20 µM. For the same molecule, the CC50 in series [2] was above 50 µM. In addition, in the series on HT-29 (Homo sapiens, HT-29), the EC50 was 4.7 µM.

For the molecule `COc1cc(OC)c2c(c1)O[C@@]1(c3ccc4c(c3)OCO4)[C@H](c3ccccc3)C[C@@H](O)[C@@]21O`, in series [1], the ED50 came to 0.33 µM. In addition, the CC50 in series [2] was above 50 µM. The EC50 with HT-29 (Homo sapiens, HT-29) worked out at 0.0067 µM.

Turning to `COC(=O)[C@H]1[C@@H](OC=O)[C@@]2(O)c3c(OC)cc(OC)cc3O[C@@]2(c2ccc(OC)cc2)[C@@H]1c1ccccc1`, the ED50 in series [1] was above 20 µM. Further, the CC50 in series [2] was above 50 µM. In addition, the EC50 in the series on HT-29 (Homo sapiens, HT-29) worked out at 0.019 µM.

In the case of `COc1ccc([C@]23Oc4cc(OC)cc(OC)c4[C@](O)(C2O)[C@@H](c2ccccc2)[C@@H]3C(=O)NCCCCNC(=O)/C(C)=C/CO)cc1` (stereo in doubt; 1) [listing 1 of 2 here], in the series on HT-29, the EC50 was above 10 µM.

In series [1], `COc1ccc([C@]23Oc4cc(OC)cc(OC)c4[C@](O)(C2O)[C@@H](c2ccccc2)[C@@H]3C(=O)NCCCCNC(=O)/C(C)=C/CO)cc1` (stereo in doubt; 1) [listing 2 of 2 here] returned an ED50 above 20 µM.

With `COc1ccc([C@]23Oc4cc(OC)cc(OC)c4[C@](O)(C2O)[C@@H](c2ccccc2)[C@@H]3C(=O)NCCCCNC(=O)/C(C)=C/CO)cc1` (stereo in doubt; 2) [listing 1 of 2 here], the CC50 in series [2] is above 50 µM. In the series on HT-29, the EC50 was 0.46 µM.

In turn, `COc1ccc([C@]23Oc4cc(OC)cc(OC)c4[C@](O)(C2O)[C@@H](c2ccccc2)[C@@H]3C(=O)NCCCCNC(=O)/C(C)=C/CO)cc1` (stereo in doubt; 2) [listing 2 of 2 here] registered an ED50 in series [1] of 2.4 µM.

The molecule `COC(=O)[C@H]1[C@@H](O)[C@@]2(O)c3c(OC)cc(OC)cc3O[C@@]2(c2ccc(OC)cc2)[C@@H]1c1ccccc1` [AGLAFOLIN] displayed an ED50 in series [1] above 20 µM. For the same molecule, the CC50 in series [2] was above 50 µM. The EC50 in the series on HT-29 (Homo sapiens, HT-29) is 0.012 µM.

As for `CC(C)=C[C@H](O)[C@@H](O)[C@@H](CO)[C@H]1CC[C@@]2(C)[C@@H]3CC[C@H]4C(C)(C)[C@@H](O)CC[C@@]45C[C@@]35CC[C@]12C` [ARGENTEANOL], the ED50 in series [1] was above 20 µM. Further, in the series on HT-29 (Homo sapiens, HT-29), the EC50 was above 10 µM.

With `CC1(C)[C@H](O)CC[C@]2(C)[C@H]3CC[C@@H]4[C@@H]([C@]5(C)CCC(=O)O5)CC[C@@]4(C)[C@]3(C)CC[C@@H]12` [CABRALEAHYDROXYLACTONE], in series [1], the ED50 was above 20 µM. The EC50 in the series with HT-29 (Homo sapiens, HT-29) was above 10 µM.

Take `COc1ccc([C@@]23Oc4cc(OC)cc(OC)c4[C@]2(O)[C@H](O)[C@H](C(N)=O)[C@H]3c2ccccc2)cc1` [DIDESMETHYLROCAGLAMIDE]: the ED50 in series [1] was above 20 µM. Further, the CC50 in series [2] was above 50 µM. Moreover, the EC50 in the series with HT-29 (Homo sapiens, HT-29) stood at 0.021 µM.

As to `CC1=CC(O)N(CCCCNC(=O)/C=C/c2ccccc2)C1=O` (configuration not stated) [GIGANTAMIDE A], the ED50 in series [1] was above 20 µM. Besides, the EC50 with HT-29 (Homo sapiens, HT-29) was above 10 µM.

For the molecule `CC(=O)O[C@H]1C(=O)[C@@]2(C)[C@H]([C@H](OC(=O)c3ccccc3)[C@]3(O)C[C@H](OC(=O)[C@H](O)[C@@H](NC(=O)c4ccccc4)c4ccccc4)C(C)=C1C3(C)C)[C@]1(OC(C)=O)CO[C@@H]1C[C@@H]2O` [PACLITAXEL], the CC50 in series [2] stood at 23 µM. Besides, in the series with HT-29 (Homo sapiens, HT-29), the EC50 amounted to 0.001 µM.

With `CC(C)=CC(=O)[C@@H](O)[C@@H](C)[C@H]1CC[C@@]2(C)[C@@H]3CC[C@H]4C(C)(C)[C@@H](O)CC[C@@]45C[C@@]35CC[C@]12C` [PERVIRIDISINOL A], the ED50 in series [1] is above 20 µM. Moreover, the EC50 in the series on HT-29 (Homo sapiens, HT-29) is above 10 µM.

`CC(C)=C[C@H]1OC[C@@H]([C@H]2CC[C@@]3(C)[C@@H]4CC[C@H]5C(C)(C)[C@@H](O)CC[C@@]56C[C@@]46CC[C@]23C)[C@@H]1O` [PERVIRIDISINOL B] yielded an ED50 in series [1] above 20 µM. Moreover, the EC50 in the series on HT-29 (Homo sapiens, HT-29) was above 10 µM.

For the molecule `C=C(CC[C@@H](CO)[C@H]1CC[C@@]2(C)[C@@H]3CC[C@H]4[C@H](C)[C@@H](O)CC[C@@]45C[C@@]35CC[C@]12C)C(C)C` [PERVIRIDISINOL C], the ED50 in series [1] is above 20 µM. In the series on HT-29 (Homo sapiens, HT-29), the EC50 was above 10 µM.

Turning to `COc1ccc([C@@]23Oc4cc(OC)cc(OC)c4[C@]2(O)[C@H](O)[C@H](C(=O)N(C)C)[C@H]3c2ccccc2)cc1` [ROCAGLAMIDE], the CC50 in series [2] is above 50 µM. For the same molecule, the EC50 with HT-29 (Homo sapiens, HT-29) was 0.005 µM.

For the molecule `COc1ccc([C@@]23Oc4cc(OC)cc(OC)c4[C@]2(O)[C@H](O)C[C@H]3c2ccccc2)cc1` [ROCAGLAOL], in series [1], the ED50 was found to be 0.005 µM. For the same molecule, the CC50 in series [2] was above 50 µM. The EC50 in the series with HT-29 (Homo sapiens, HT-29) was 0.0007 µM.

In series [1], `COc1cc2ccc(=O)oc2cc1O` [SCOPOLETIN] showed an ED50 above 20 µM. For the same molecule, in the series on HT-29 (Homo sapiens, HT-29), the EC50 was above 10 µM.
